Assay outcomes (PubChem BioAssay)
In the library only some 1.9% were active in any assay of this set; here they are far more common.
PP5 primary – PP5 (human) phosphatase inhibition; purified PP5c, OMFP substrate fluorescence; P53041; 320,000 compounds, 0.18% hits; AID 1987; inhibition, % at 6.7 µM;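 active = inhibition above the campaign's mean inhibition across all tested compounds plus 3 SD, cut at about 9.5% in these data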;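 also: 0% = DMSO only and 100% = 100 µM cantharidin control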
PP1 inh – counter-screen for PP5 inhibitors: inhibitors of human PP1-alpha; P62136; purified PP1alpha, OMFP fluorescence; inhibition, % at 6.7 µM; 320,000 compounds, 0.9% hits; AID 2235;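 active = inhibition above the mean inhibition of all tested compounds plus 3 SD, computed separately for each screening campaign, cut at about 15% in these data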
Target sequence (P62136 whole entry, looked up): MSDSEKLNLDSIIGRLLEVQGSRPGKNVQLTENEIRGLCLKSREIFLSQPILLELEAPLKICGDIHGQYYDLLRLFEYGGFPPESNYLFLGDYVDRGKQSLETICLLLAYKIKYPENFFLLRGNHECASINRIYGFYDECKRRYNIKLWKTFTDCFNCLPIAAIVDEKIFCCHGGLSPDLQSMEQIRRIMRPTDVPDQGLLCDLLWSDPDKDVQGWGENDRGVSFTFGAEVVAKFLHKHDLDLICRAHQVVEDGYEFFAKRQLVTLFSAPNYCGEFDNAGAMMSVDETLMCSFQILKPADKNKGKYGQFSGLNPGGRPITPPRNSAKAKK
STEP block – STEP (human) phosphatase inhibition. P54829. recombinant STEP, OMFP fluorogenic substrate, fluorescence. inhibition, % at 20 µM. 360,000 compounds, 0.25% hits;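 active = inhibition at 20 µM, scaled per plate between control wells, above about 37%, limit read from the data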;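 also: 0% = DMSO with enzyme and substrate and 100% = substrate only without enzyme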
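Material: STEP (striatal-enriched tyrosine phosphatase) enzyme, cell-free; Compound dosing: 20 µM single dose in 1% DMSO; Technique: fluorescence read at 480 nm ex / 540 nm em; Times: reaction 20 min, ambient temperature; Medium: 50 mM Bis-Tris pH 6.0 with 2.5 mM DTT and 0.005% Tween 20; Also added: OMFP at 25 µM.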
Scp-1 inhibitor – blocks human Scp-1 phosphatase activity. Q9GZU7. Recombinant Scp1, phosphopeptide, malachite green phosphate absorbance. inhibition, % at 20 µM. 340,000 compounds, 0.88% hits. AID 493091;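 active = inhibition above about 50% at 20 µM, limit read from the data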;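 also: plate controls were DMSO wells with enzyme for no effect and wells lacking enzyme for full effect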
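Times: enzyme reaction 45 min at room temperature, colour 5 min, stabilisation 30 min. Material: SCP-1 catalytic fragment, aa 76-261. Medium: Acidic Tris acetate buffer with magnesium and detergent. Signal: colorimetric free-phosphate detection, absorbance 630 nm. Read-out basis: % inhibition of SCP-1 phosphate liberation. Reagent: Phosphorylated 17-residue peptide substrate.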
LMPTP block – blocks human LMPTP phosphatase | P24666 | recombinant LMPTP-A, OMFP fluorogenic substrate, fluorescence intensity | inhibition, % at 20 µM | 360,000 compounds, 0.22% hits | AID 651560;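 active = compounds that cut the enzyme signal by at least half of the control window in the single-dose screen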;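 also: plate controls were DMSO wells with enzyme plus substrate for no effect and substrate without enzyme for full effect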
Target sequence (P24666 whole entry, looked up): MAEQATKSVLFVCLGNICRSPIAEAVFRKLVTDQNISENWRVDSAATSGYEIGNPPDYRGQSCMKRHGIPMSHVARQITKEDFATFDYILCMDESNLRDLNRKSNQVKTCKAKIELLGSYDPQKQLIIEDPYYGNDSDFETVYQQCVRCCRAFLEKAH
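material = LMPTP-A | quantity = 0.625 nM enzyme | reagent = OMFP substrate, 400 µM final | buffer or medium = Bis-Tris pH 6.0, DTT, detergent | detection = endpoint fluorescence intensity from OMFP dephosphorylation | dosing = single 20 µM dose | read-out basis = % inhibition relative to no-enzyme and uninhibited control wells | control set = no-enzyme and uninhibited controls | timing = 50 min at room temperature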
PP1 confirm – confirmation of human PP1 phosphatase inhibitors; 1,900 compounds, 52% hits; shares compounds with PP1 inh; AID 2358; purified PP1alpha, OMFP substrate fluorescence; inhibition, % at 6.7 µM;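 active = mean PP1 inhibition above a set limit taken from the earlier primary screen, cut at about 15% in these data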
PP5 counter – inhibits human PP5 phosphatase in PP1 counter-screen | shares compounds with PP1 inh | purified PP5c, OMFP fluorescence | inhibition, % at 6.7 µM | 1,900 compounds, 4% hits;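 active = mean PP5 inhibition over triplicate wells above about 9.5% taken from the earlier PP1 screen, limit read from the data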
* marks the source's active call; other numbers are inactive results.

What do the screens show for `CSc1nc(NCCOCCO)c2sc3nc(-c4ccco4)c4c(c3c2n1)CCC4`?
PP5 primary: 1.4; PP1 inh: 44.9*; STEP block: 2.0; Scp-1 inhibitor: 0.3; LMPTP block: 2.0; PP1 confirm: 25.3*; PP5 counter: -0.5

What do the screens show for `O=C(CSc1n[nH]c(=O)[nH]c1=O)Nc1ccc2c(c1)C(=O)c1ccccc1C2=O`?
PP5 primary: -0.4; PP1 inh: 21.1*; STEP block: 88.1*; Scp-1 inhibitor: 81.7*; LMPTP block: 68.7*; PP1 confirm: 30.8*; PP5 counter: -1.0

What do the screens show for `O=C(N/N=C/c1c(O)n(-c2ccccc2Cl)c(=O)c2ccccc12)C1COc2ccccc2O1` (stereo not drawn)?
PP5 primary: -3.3; PP1 inh: 19.1*; STEP block: 1.2; Scp-1 inhibitor: -9.8; LMPTP block: 1.9; PP1 confirm: 22.7*; PP5 counter: -3.2

How did COC(=O)c1ccc(C2/C(=C(/O)c3ccc(OC)cc3)C(=O)C(=O)N2c2cc(C)on2)cc1 (stereo not drawn) do in these assays?
PP5 primary: 2.9; PP1 inh: 2.0; STEP block: 1.1; Scp-1 inhibitor: -14.1; LMPTP block: 0.3

What do the screens show for `FC(F)(F)c1cc(CCN2CCNC[C@H]2Cc2cccc3ccccc23)cc(C(F)(F)F)c1`?
PP5 primary: 5.6; PP1 inh: 22.5*; STEP block: 3.3; Scp-1 inhibitor: 2.7; LMPTP block: -6.6; PP1 confirm: -1.6; PP5 counter: 1.0

Results for COC(=O)C1CCN(C(=O)COC(=O)c2cc(-c3ccccc3)nc3ccc(OC)cc23)CC1 ?
PP5 primary: 1.5; PP1 inh: 3.2; STEP block: 2.9; Scp-1 inhibitor: 26.6; LMPTP block: 2.8

What do the screens show for `COc1cc(C(=O)N/N=C/c2cc([N+](=O)[O-])cs2)cc(OC)c1OC`?
PP5 primary: 1.0; PP1 inh: -3.3; STEP block: 0.8; Scp-1 inhibitor: 0.3; LMPTP block: 1.6

What do the screens show for `O=S(=O)(Cc1ccccc1)Nn1cnnc1`?
PP5 primary: 0.6; PP1 inh: 1.7; STEP block: -0.1; Scp-1 inhibitor: -6.4; LMPTP block: 5.2

What do the screens show for `CCC(C(=O)OCC(=O)Nc1ccc2[nH]c(=O)[nH]c2c1)c1ccccc1` (stereo not drawn)?
PP5 primary: -0.4; PP1 inh: 0.0; STEP block: -0.7; Scp-1 inhibitor: -5.7; LMPTP block: -0.1

Results for CCCCOc1cccc(C(=O)Nc2ccc(S(=O)(=O)Nc3nnc(CC)s3)cc2)c1 ?
PP5 primary: 3.5; PP1 inh: 15.2*; STEP block: 0.7; Scp-1 inhibitor: -9.4; LMPTP block: 0.8

Results for O=C1NC(=O)/C(=C\c2ccccc2OCc2ccc([N+](=O)[O-])cc2)N1 ?
PP5 primary: 1.6; PP1 inh: 11.4; STEP block: 7.1; Scp-1 inhibitor: 1.2; LMPTP block: 30.7

Results for CCCc1[nH]nc2c1C(c1ccc(OC(=O)N3CCOCC3)cc1)C(C#N)=C(N)O2 (stereo not drawn) ?
PP5 primary: -1.2; PP1 inh: -4.0; STEP block: -1.2; Scp-1 inhibitor: -2.5; LMPTP block: 0.7

Results for Cc1noc(C)c1NC(=O)N(C)C[C@@H]1Oc2ccc(NS(=O)(=O)c3c(C)noc3C)cc2C(=O)N([C@H](C)CO)C[C@H]1C ?
STEP block: 2.8; Scp-1 inhibitor: 14.5; LMPTP block: -1.1

How did CC(O)c1ccc(-n2cnnn2)cc1 (stereo not drawn) do in these assays?
PP5 primary: -0.3; PP1 inh: 7.8; STEP block: -5.8; Scp-1 inhibitor: -4.6; LMPTP block: -0.7

What do the screens show for `COc1ccc(-n2nc(C(=O)O)cc2-c2ccccc2)cc1`?
PP5 primary: 0.4; PP1 inh: 26.2*; STEP block: -0.1; Scp-1 inhibitor: -2.0; LMPTP block: -0.7; PP1 confirm: 24.4*; PP5 counter: -4.7

Results for Cc1ccc(C)n1-c1ccc(-c2nnco2)cc1 ?
PP5 primary: 0.1; PP1 inh: 23.5*; STEP block: -0.9; LMPTP block: 3.7; PP1 confirm: 1.0; PP5 counter: -3.3
